Experiments:
Conditions in all cases: stereoisomer not certain
O5AN1 = system: T1, O5AN1
T1 sequence (whole entry): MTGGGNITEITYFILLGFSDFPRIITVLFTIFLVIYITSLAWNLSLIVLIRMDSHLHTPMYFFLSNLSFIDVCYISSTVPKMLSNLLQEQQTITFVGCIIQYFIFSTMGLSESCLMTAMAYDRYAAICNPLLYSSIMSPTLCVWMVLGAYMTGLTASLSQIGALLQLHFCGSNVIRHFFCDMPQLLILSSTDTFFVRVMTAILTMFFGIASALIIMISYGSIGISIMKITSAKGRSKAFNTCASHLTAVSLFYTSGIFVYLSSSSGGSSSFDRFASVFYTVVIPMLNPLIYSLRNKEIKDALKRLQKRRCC
Summary of the method: (§1)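 Values were gathered from published papers (main text and supplementary material), with extra details requested from the original authors when needed, and checked for typos and inconsistencies. Each receptor–molecule pair is called responsive (active) if the original authors judged the measured signal statistically different from baseline, and non-responsive (inactive) otherwise. Assay methods varied by source, often transient mammalian cell-line luciferase assays. Recorded details include cell line, G-protein, co-transfected protein and tags.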

O5AN1 L289F = system: O5AN1 L289F
Summary of the method: as §1

O5AP2 A105T = system: O5AP2 A105T
Summary of the method: as §1

O5AU1 = system: O5AU1
Summary of the method: as §1

O5H14 = system: O5H14
Summary of the method: as §1

O5H15 V108I S148T T167S = system: O5H15 V108I S148T T167S
Summary of the method: as §1

O6C65 T222A = system: O6C65 T222A
Summary of the method: as §1

O6C70 L181P = system: O6C70 L181P
Summary of the method: as §1

O7E24 S193F P242S = system: O7E24 S193F P242S
Summary of the method: as §1

O7E24 = system: O7E24
Summary of the method: as §1

Measured: odorant receptor agonist call

O5AU1, sequence (as listed by the source): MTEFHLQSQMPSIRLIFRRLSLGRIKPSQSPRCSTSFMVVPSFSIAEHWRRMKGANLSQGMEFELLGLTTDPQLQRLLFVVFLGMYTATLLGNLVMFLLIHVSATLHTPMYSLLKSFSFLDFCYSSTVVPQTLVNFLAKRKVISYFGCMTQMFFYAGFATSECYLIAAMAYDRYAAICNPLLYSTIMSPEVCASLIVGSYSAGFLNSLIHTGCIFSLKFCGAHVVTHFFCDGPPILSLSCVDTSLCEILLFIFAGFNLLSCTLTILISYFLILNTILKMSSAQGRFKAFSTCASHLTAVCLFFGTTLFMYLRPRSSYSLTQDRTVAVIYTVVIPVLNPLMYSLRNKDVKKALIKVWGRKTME
O5AN1 L289F, sequence (as listed by the source, stated change not applied): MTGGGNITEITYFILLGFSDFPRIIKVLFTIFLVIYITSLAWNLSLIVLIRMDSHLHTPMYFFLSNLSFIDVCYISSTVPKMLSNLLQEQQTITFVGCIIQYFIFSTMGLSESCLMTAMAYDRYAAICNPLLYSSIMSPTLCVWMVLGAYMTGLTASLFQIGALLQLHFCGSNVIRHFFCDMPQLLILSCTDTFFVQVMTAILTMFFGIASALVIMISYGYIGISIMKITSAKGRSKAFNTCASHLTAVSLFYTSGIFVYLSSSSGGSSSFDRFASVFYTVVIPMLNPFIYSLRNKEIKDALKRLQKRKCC
O5H14, sequence (as listed by the source): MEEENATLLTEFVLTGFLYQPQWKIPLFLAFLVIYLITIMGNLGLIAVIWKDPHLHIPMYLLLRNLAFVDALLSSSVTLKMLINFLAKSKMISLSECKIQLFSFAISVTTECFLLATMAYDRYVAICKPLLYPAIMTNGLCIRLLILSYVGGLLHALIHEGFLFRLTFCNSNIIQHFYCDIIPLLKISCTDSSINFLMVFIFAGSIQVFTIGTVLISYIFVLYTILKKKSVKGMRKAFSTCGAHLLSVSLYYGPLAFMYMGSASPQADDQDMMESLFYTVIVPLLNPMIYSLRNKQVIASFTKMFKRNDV
O6C70 L181P, sequence (as listed by the source, stated change not applied): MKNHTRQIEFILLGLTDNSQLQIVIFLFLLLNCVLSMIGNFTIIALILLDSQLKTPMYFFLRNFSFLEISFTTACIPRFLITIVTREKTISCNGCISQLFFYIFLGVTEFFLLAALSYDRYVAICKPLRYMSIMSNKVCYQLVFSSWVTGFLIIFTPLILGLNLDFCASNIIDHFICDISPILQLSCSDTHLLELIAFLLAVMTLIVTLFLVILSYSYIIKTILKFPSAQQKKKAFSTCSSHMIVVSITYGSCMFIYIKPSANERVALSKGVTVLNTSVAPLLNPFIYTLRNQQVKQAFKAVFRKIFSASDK
O7E24, sequence (as listed by the source): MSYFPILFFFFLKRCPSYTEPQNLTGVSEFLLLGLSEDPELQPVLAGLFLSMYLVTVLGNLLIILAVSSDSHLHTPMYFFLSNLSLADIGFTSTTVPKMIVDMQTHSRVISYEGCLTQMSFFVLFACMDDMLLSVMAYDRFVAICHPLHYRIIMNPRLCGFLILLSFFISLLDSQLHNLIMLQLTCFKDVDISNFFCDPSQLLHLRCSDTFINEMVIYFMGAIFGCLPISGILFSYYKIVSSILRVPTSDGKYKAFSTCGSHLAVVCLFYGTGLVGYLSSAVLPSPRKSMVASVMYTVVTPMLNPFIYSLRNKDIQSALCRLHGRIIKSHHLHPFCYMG
O6C65 T222A, sequence (as listed by the source, stated change not applied): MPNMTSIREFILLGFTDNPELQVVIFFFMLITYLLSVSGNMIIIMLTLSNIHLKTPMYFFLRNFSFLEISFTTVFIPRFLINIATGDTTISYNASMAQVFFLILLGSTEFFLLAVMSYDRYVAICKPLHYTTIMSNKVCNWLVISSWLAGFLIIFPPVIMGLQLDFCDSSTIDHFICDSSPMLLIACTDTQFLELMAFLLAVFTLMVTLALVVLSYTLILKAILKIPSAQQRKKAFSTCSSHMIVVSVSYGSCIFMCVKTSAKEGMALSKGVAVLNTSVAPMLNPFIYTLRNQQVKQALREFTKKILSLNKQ
O5AP2 A105T, sequence (as listed by the source, stated change not applied): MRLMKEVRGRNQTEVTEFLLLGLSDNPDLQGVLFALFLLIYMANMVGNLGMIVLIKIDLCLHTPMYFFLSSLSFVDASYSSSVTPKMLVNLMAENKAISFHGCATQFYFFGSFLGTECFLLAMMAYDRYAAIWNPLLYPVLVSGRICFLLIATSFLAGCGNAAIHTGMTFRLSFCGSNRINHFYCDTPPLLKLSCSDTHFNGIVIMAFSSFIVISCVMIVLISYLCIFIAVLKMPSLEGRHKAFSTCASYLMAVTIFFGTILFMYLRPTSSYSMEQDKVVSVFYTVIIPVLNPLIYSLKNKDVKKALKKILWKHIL

CC(=O)c1cc(C(C)(C)C)cc2c1CCC2(C)C
inactive: O5AN1

C=CCOC(=O)Cc1ccccc1
not listed: O5AN1
inactive: all other assays above

Cc1c([N+](=O)[O-])c(C)c([N+](=O)[O-])c(C(C)(C)C)c1[N+](=O)[O-]
active: O5AN1

CC(=O)c1cc2c(cc1C)C(C)(C)C(C)CC2(C)C (configuration not stated)
inactive: O5AN1

From the M2OR odorant receptor database
